Assay results pooled from the literature.
Compare with care: the assays were run in different laboratories.
Target: Acetylcholinesterase (ACHE, Homo sapiens, UniProt P22303)
Action: inhibitor

SMILES	assay	IC50
O=C(NCCN1CCCCC1)c1ccc(Cl)cc1	enzyme activity, Ellman	46 µM
CCN(CC)c1ccc(C=NNC(=O)c2ccc(F)cc2)c(OS(=O)(=O)c2ccc(OC)cc2)c1	enzyme activity, Ellman	0.0837 µM
C#CCN(C)CCOc1cccc(CN(C)c2c3c(nc4ccccc24)CCCC3)c1	enzyme activity, Ellman	4.21 µM
Cn1cc(-c2cc(C(=O)NN=Cc3ccccc3F)no2)c2ccccc21	enzyme activity	> 100 µM
CN(C)c1ccc(/C=N/n2c(-c3cc([N+](=O)[O-])c[nH]3)n[nH]c2=S)c(O)c1	enzyme activity, Ellman	21.2 µM
C#CCN(C)CCCCCCCOc1cccc(CN(C)c2c3c(nc4ccccc24)CCCC3)c1	enzyme activity, Ellman	1.14 µM
O=[N+]([O-])c1c[nH]c(-c2n[nH]c(=S)n2/N=C/c2ccc(C(F)(F)F)cc2)c1	enzyme activity, Ellman	5.1 µM
C#CCN(C)CCCCCOCc1ccc(CN(C)c2c3c(nc4ccc(C)cc24)CCCC3)cc1	enzyme activity, Ellman	13.4 µM
COc1ccccc1C(=O)NCCN1CCCCC1	enzyme activity, Ellman	4.7 µM
COc1ccc(S(=O)(=O)Oc2ccccc2C=NNC(=O)c2ccc(F)cc2)cc1	enzyme activity, Ellman	0.107 µM
COc1cccc(C(=O)NCCN2CCCCC2)c1	enzyme activity, Ellman	5.2 µM
COc1ccccc1C=NNC(=O)c1cc(-c2cn(C)c3ccccc23)on1	enzyme activity	34.2 µM
O=C(NCCN1CCCCC1)c1ccccc1[N+](=O)[O-]	enzyme activity, Ellman	19 µM
O=[N+]([O-])c1c[nH]c(-c2n[nH]c(=S)n2/N=C/c2c(O)cc(O)cc2O)c1	enzyme activity, Ellman	6.2 µM
C#CCN(C)CCCCOc1cccc(CN(C)c2c3c(nc4ccccc24)CCCC3)c1	enzyme activity, Ellman	6.09 µM
O=[N+]([O-])c1c[nH]c(-c2n[nH]c(=S)n2/N=C/c2ccc(F)cc2O)c1	enzyme activity, Ellman	7.1 µM
COC(=O)c1cc(N(C)C(=O)c2ccn3ncc(-c4ccc(C(=O)O)cc4)c3c2)ccc1Cl	cell-free assay	> 30 µM
O=[N+]([O-])c1c[nH]c(-c2n[nH]c(=S)n2/N=C/c2ccc(F)cc2)c1	enzyme activity, Ellman	8.2 µM
COc1ccc(S(=O)(=O)Oc2cccc(C=NNC(=O)c3ccc(F)cc3)c2)cc1	enzyme activity, Ellman	0.0895 µM
Cn1cc(-c2cc(C(=O)NN=Cc3cccc([N+](=O)[O-])c3)no2)c2ccccc21	enzyme activity	45.6 µM
